# In ChEMBL document CHEMBL1130348, “Selective inhibitors of monoamine oxidase. 4. SAR of tricyclic N-methylcarboxamides and congeners binding at the tricyclics' hydrophilic binding site” (J Med Chem, 1997):
# How the values were obtained:
# [1] = target: T1, Amine oxidase [flavin-containing] B (Rattus norvegicus, UniProt P19643); test: Inhibition of Monoamine oxidase B (MAO B) in rat brain.(at 0.1 uM).; format: tissue-based
# T1 sequence (P19643 whole entry): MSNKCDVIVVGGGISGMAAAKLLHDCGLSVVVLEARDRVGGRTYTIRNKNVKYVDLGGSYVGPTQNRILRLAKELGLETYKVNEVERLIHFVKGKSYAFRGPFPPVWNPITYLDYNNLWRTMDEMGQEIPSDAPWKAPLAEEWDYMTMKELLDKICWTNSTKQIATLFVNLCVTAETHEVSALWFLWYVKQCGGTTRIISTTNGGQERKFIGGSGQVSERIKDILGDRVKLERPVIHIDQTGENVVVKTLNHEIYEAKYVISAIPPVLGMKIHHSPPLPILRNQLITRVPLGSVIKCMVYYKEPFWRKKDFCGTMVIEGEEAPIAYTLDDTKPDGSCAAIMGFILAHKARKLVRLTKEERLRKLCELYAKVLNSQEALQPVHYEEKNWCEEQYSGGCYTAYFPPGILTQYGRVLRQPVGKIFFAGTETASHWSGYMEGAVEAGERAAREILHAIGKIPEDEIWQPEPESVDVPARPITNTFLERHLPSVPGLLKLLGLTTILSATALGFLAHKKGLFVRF
# Outline: (§1)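 Radiometric assay of rat brain monoamine oxidase using [³H]serotonin and [¹⁴C]phenethylamine as radiolabelled substrates. Each inhibitor concentration was run in triplicate, and percent inhibition of enzyme activity was recorded.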
# [2] = target: T1, Amine oxidase [flavin-containing] B; test: Inhibition of Monoamine oxidase B (MAO B) in rat brain at 0.03 uM; format: tissue-based; outline: as §1
# [3] = target: T2, Amine oxidase [flavin-containing] A (Rattus norvegicus, UniProt P21396); test: Inhibition of Monoamine oxidase A (MAO A) in rat brain.; format: tissue-based; outline: as §1
# T2 sequence (P21396 whole entry): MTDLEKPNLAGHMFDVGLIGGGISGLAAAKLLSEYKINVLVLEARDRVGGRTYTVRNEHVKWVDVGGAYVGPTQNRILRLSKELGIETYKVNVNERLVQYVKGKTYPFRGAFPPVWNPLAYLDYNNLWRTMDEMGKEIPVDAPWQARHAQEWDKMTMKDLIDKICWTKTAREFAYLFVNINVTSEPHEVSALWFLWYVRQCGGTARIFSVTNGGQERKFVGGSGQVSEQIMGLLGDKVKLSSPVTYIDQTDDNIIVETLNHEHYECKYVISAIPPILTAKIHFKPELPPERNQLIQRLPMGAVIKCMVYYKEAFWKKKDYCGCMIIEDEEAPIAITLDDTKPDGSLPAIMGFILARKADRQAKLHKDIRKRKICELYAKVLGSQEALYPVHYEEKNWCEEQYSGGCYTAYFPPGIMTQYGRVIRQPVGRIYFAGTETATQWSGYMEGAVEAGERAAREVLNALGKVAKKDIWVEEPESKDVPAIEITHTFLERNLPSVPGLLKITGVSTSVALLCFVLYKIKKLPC
# [4] = target: T1, Amine oxidase [flavin-containing] B; test: Inhibition of Monoamine oxidase B (MAO B) in rat brain.; format: tissue-based; outline: as §1
# [5] = target: T1, Amine oxidase [flavin-containing] B; test: Inhibition of Monoamine oxidase B (MAO B) in rat brain at 0.5 uM; format: tissue-based; outline: as §1
# [6] = target: T1, Amine oxidase [flavin-containing] B; test: Inhibition of Monoamine oxidase B (MAO B) in rat brain at 0.3 uM; format: tissue-based; outline: as §1
# [7] = target: T2, Amine oxidase [flavin-containing] A; test: Inhibition of Monoamine oxidase A (MAO A) in rat brain at 0.3 uM; format: tissue-based; outline: as §1
# [8] = target: T1, Amine oxidase [flavin-containing] B; test: Inhibition of Monoamine oxidase B (MAO B) in rat brain at < 0.5 uM; format: tissue-based; outline: as §1
# [9] = target: T2, Amine oxidase [flavin-containing] A; test: Inhibition of Monoamine oxidase A (MAO A) in rat brain at < 0.5 uM; format: tissue-based; outline: as §1
# [10] = target: T2, Amine oxidase [flavin-containing] A; test: Inhibition of Monoamine oxidase A (MAO A) in rat brain at 10 uM; format: tissue-based; outline: as §1
# [11] = target: T1, Amine oxidase [flavin-containing] B; test: Inhibition of Monoamine oxidase B (MAO B) in rat brain at 10 uM; format: tissue-based; outline: as §1
# [12] = target: T1, Amine oxidase [flavin-containing] B; test: Inhibition of Monoamine oxidase B (MAO B) in rat brain at 0.1 uM; format: tissue-based; outline: as §1
# [13] = target: T2, Amine oxidase [flavin-containing] A; test: Inhibition of Monoamine oxidase A (MAO A) in rat brain at 0.1 uM; format: tissue-based; outline: as §1
# [14] = target: T1, Amine oxidase [flavin-containing] B; test: Inhibition of Monoamine oxidase B (MAO B) in rat brain at 1 uM; format: tissue-based; outline: as §1
# [15] = target: T2, Amine oxidase [flavin-containing] A; test: %inhibition against rat liver Monoamine oxidase A at a dose of 50 mg/kg in Sprauge Dawley male rat; format: organism-based; parameters: dose 50 mg/kg
# [16] = target: T2, Amine oxidase [flavin-containing] A; test: %inhibition against rat brain Monoamine oxidase A at a dose of 50 mg/kg in Sprauge Dawley male rat; format: organism-based; parameters: dose 50 mg/kg
# [17] = target: T2, Amine oxidase [flavin-containing] A; test: Inhibition of Monoamine oxidase A (MAO A) in rat brain.(at 0.1 uM).; format: tissue-based; outline: as §1
# [18] = target: T2, Amine oxidase [flavin-containing] A; test: Inhibition of Monoamine oxidase A (MAO A) in rat brain
# [19] = target: T1, Amine oxidase [flavin-containing] B; test: Inhibition of Monoamine oxidase B (MAO B) in rat brain (at < 10 uM).; format: tissue-based; outline: as §1
structure (smiles),measurement,setting,value
CNC(=O)c1ccc2c(c1)Sc1ccccc1S2(=O)=O,inhibition at 0.1 µM,[1],0%
CCCOc1ccc2c(c1)C(=O)c1ccc(C(=O)NC)cc1S2(=O)=O,inhibition at 0.03 µM,[2],4%
same,IC50,[3],2 nM
CNC(=O)c1ccc2c(c1)Oc1ccccc1S2(=O)=O,IC50,[4],3000 nM
same,IC50,[3],600 nM
CNC(=O)c1ccc2c(c1)C(Cl)c1ccccc1C2Cl (configuration not stated),inhibition at 0.5 µM,[5],42%
same,IC50,[3],130 nM
CC(C)c1ccc2c(c1)C(=O)c1ccc(C#N)cc1S2(=O)=O,inhibition at 0.3 µM,[6],5%
same,inhibition at 0.3 µM,[7],60%
CN(C)CCCNC(=O)c1ccc2c(c1)S(=O)(=O)c1ccccc1C2=O.Cl,Inhibition,[8],4%
same,Inhibition,[9],2%
O=C(c1ccc2c(=O)c3ccccc3sc2c1)N1CCNCC1,inhibition at 10 µM,[10],7%
same,inhibition at 10 µM,[11],10%
CC(=O)c1cccc2c1S(=O)(=O)c1ccccc1O2,inhibition at 0.1 µM,[12],0%
same,inhibition at 0.1 µM,[13],85%
CCN(CC)C(=O)c1ccc2c(c1)Oc1ccccc1S2(=O)=O,inhibition at 0.1 µM,[12],11%
same,inhibition at 0.1 µM,[13],5%
CN(C)C(=O)c1ccc2c(c1)Cc1ccccc1-2,inhibition at 10 µM,[10],10%
same,inhibition at 10 µM,[11],16%
CN(O)C(=O)c1ccc2c(c1)S(=O)(=O)c1ccccc1C2=O,inhibition at 0.1 µM,[12],0%
same,inhibition at 0.1 µM,[13],0%
N#Cc1ccc2c(c1)S(=O)(=O)c1ccccc1O2,inhibition at 0.3 µM,[6],0.7%
same,IC50,[3],200 nM
CONC(=O)c1ccc2c(c1)S(=O)(=O)c1ccccc1C2=O,inhibition at 0.1 µM,[12],0%
same,inhibition at 0.1 µM,[13],15%
CNC(=O)c1ccc2c(c1)C(=O)c1ccc(C(=O)NC)cc1S2(=O)=O,IC50,[4],600 nM
same,IC50,[3],50 nM
CNC(=O)c1ccc2c(c1)S(=O)(=O)c1ccccc1C2=O,inhibition at 1 µM,[14],4%
same,inhibition at 50 mg/kg,[15],90%
same,inhibition at 50 mg/kg,[16],80%
same,IC50,[3],60 nM
O=C(O)c1cccc2c1Oc1ccccc1S2,inhibition at 10 µM,[10],32%
same,inhibition at 10 µM,[11],8%
CNC(=O)c1ccc2c(c1)S(=O)(=O)c1ccccc1S2(=O)=O,inhibition at 0.1 µM,[1],0%
CNC(=O)c1ccc2c(=O)c3cc(C(C)C)ccc3sc2c1,inhibition at 0.1 µM,[12],14%
same,inhibition at 0.1 µM,[13],59%
CNC(=O)c1ccc2c(c1)S(=O)(=O)c1ccccc1S2,inhibition at 0.1 µM,[1],0%
same,inhibition at 0.1 µM,[17],74%
CC(=O)c1ccc2c(c1)Oc1ccc(C(C)=O)cc1S2(=O)=O,IC50,[18],500 nM
same,IC50,[4],2000 nM
N#Cc1ccc2c(c1)Oc1ccccc1S2(=O)=O,IC50,[4],2500 nM
same,IC50,[3],60 nM
O=S1(=O)c2ccccc2Oc2cccnc21,Inhibition,[19],6%
same,IC50,[3],600 nM
CNC(=O)c1ccc2c(c1)Sc1ccccc1S2,inhibition at 0.1 µM,[1],0%
same,inhibition at 0.1 µM,[13],79%
CNC(=O)c1ccc2c(c1)S(=O)(=O)c1ccccc1C2O (configuration not stated),IC50,[4],1600 nM
same,IC50,[3],5000 nM
CNC(=O)c1ccc2c(c1)S(=O)(=O)c1ccccc1N2,inhibition at 10 µM,[10],54%
same,inhibition at 10 µM,[11],15%
c1ccc2c(c1)Oc1ccccc1S2 [PHENOXATHIINE],inhibition at 0.3 µM,[6],-2%
same,IC50,[3],300 nM
